hERG protect = hERG rescue from dofetilide block, primary screen, cell-based, CHO-hERG, FluxOR thallium flux, dofetilide IC70. dofetilide IC70 present. hit rate 0.51% among 310,000. activation (rescue from dofetilide block), less the hit threshold, % at 10 µM. AID 1511, 2009;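 active = activation above the mean of controls blocked by dofetilide plus 5 SD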;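 note: thallium influx through hERG after potassium depolarization seen as dye fluorescence rise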
KCNQ1 act = potentiators or activators of KCNQ1 channel, primary screen, cell-based, thallium flux, high-throughput; CHO-K1 KCNQ1, thallium flux FluxOR fluorescence; hits give high values; B-score at 10 µM; hit rate 0.35% among 310,000; AID 2648, 2010;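 active = fluorescence ratio B-score, a plate-corrected score, at least three library SD, with initial intensity B-score within 5 SD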
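Doses: Single concentration per compound, DMSO matched to controls | Test system: KCNQ1-transfected CHO-K1 cells | Timing: 90 min dye loading and 20 min compound exposure, both at room temperature | Measured by: Kinetic FluxOR thallium fluorescence, 10-s 1-Hz baseline, 110-s post-stimulus read | Medium: Assay buffer with matched DMSO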
KCNK3 block = human KCNK3 channel inhibitors, primary screen, CHO cells, FluxOR thallium flux, B-score; Potassium channel subfamily K member 3 (Homo sapiens), O14649; FluxOR fluorescence; hits give low values; B-score at 10 µM; hit rate 0.84% among 340,000; AID 602410, 2012;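 active = B-score under library mean minus 4 SD, starting fluorescence ratio at most library mean plus 5 SD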;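 note: more negative B-score means stronger inhibition of thallium flux through KCNK3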
KCNQ1 block = inhibitors of human KCNQ1 channel, primary screen, cell-based, thallium flux, high-throughput | B-score at 10 µM | hit rate 1.3% among 310,000 | CHO-K1 KCNQ1, FluxOR thallium flux fluorescence; hits give high values;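 active = compounds whose thallium flux B-score, printed positive for inhibition, exceeds three library SD while starting fluorescence stays within three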;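 note: channel opened by potassium depolarization with thallium stimulus after 20 min compound exposure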
KCNK9 inh = KCNK9 potassium channel inhibitors, primary screen, HEK293 cells, thallium flux | FluxOR thallium flux fluorescence; hits give low values | hit rate 1.2% among 310,000 | AID 488922, 2010 | B-score at 10 µM | Potassium channel subfamily K member 9 (Homo sapiens), Q9NPC2;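 active = ratio B-score over 3 SD below the library mean, with starting fluorescence within 5 SD of its mean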;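 note: negative B-score means less thallium flux so channel inhibition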
KCNK9 block conf = KCNK9 potassium channel inhibitors, confirmation, HEK293 cells, thallium flux, duplicate; shares compounds with KCNK9 inh; FluxOR thallium flux fluorescence; inhibition, % at 10 µM; hit rate 43% among 4,900; AID 492992, 2010;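 active = thallium signal inhibited by more than 5 SD of the compound-free buffer control wells, on both duplicate plates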;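 note: 0% = assay buffer control wells without compound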
Kir21 sel = mouse Kir2.1 channel inhibition, confirmation, selectivity assay for KCNK9 modulator project, cell-based, HEK293, thallium flux; shares compounds with KCNK9 inh; Kir2.1 cells, FluxOR thallium flux fluorescence; inhibition, % at 10 µM; hit rate 4% among 4,900;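 active = thallium signal drop more than 5 SD beyond the mean of the no-compound control wells, seen in both duplicate plates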;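 note: signal is fluorescence rise after thallium addition divided by baseline fluorescence; plate controls were assay buffer only for no effect and full block by chlorpromazine control for full effect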
HEK293 Tl ctr = thallium flux in non-induced HEK293 cells, confirmation, counter-screen for KCNK9 inhibitor project, cell-based, second counter screen, non-induced KCNK9-HEK293. hit rate 40% among 4,900. shares compounds with KCNK9 inh. AID 492997, 2010. inhibition, % at 10 µM. FluxOR thallium flux;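 active = thallium signal drop beyond 5 SD of the untreated control mean, on both duplicate plates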;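 note: plate controls were buffer only IC0 wells for no effect and SID17386958 at its maximal inhibitory level for full effect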
KCNK3 confirm = retest of human KCNK3 channel inhibitors, confirmation, CHO cells, FluxOR thallium flux, triplicate; shares compounds with KCNK3 block; FluxOR fluorescence; 0% buffer, 100% carvedilol maximal block; ratio percent of control, % at 10 µM; hit rate 99% among 2,400;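 active = ratio percent of control, averaged over triplicates, above buffer control mean plus 5 SD, cut at about 64% in these data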;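 note: ratio is the fluorescence rise from min to max over baseline after thallium stimulus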
KCNK3 noninduced = thallium flux inhibition in non-induced cells, primary screen, counter-screen for KCNK3 inhibitor project, cell-based, non-induced KCNK3 line, FluxOR thallium, triplicate; non-induced KCNK3 parental cells; hits give low values; hit rate 40% among 2,400; thallium flux ratio (lower = more inhibition) at 10 µM; shares compounds with KCNK3 block;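 active = thallium flux ratio, averaged over three wells, more than 5 SD below the buffer control mean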;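 note: host cells are CHO cells without KCNK3 induction; ratio is peak minus trough fluorescence over baseline then normalized to buffer controls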
* hit, by the source's call; i = inactive; . = no result given. A selection: hits, their analogues and other compounds. The true share with any hit is near 3.1%.

SMILES | hERG protect | KCNQ1 act | KCNK3 block | KCNQ1 block | KCNK9 inh | KCNK9 block conf | Kir21 sel | HEK293 Tl ctr | KCNK3 confirm | KCNK3 noninduced
CCOC(=O)NC(N(O)c1cccc(Cl)c1)C(Cl)(Cl)Cl (centres undefined) | -6.8 | i | -12.4* | i | -12.7* | 53.5%* | i | 28.5%* | 112.3* | i
COc1ccc2c(c1)C(SCC(=O)NCCc1ccc(Cl)cc1)CC(C)(C)O2 (centres undefined) | -12.7 | i | -9.02* | i | i | . | . | . | 78.0* | i
O=C(NC1CCCCC1)c1cc2ccccc2cc1O | -13.2 | i | -9.36* | i | -11.5* | 25.5%* | i | i | 106.7* | i
CC(=O)c1cc(C#N)c(N2CCN(c3ccccc3)CC2)nc1C | -4.1 | i | i | i | i | . | . | . | . | .
O=C(Nc1ccccc1N1CCN(C(=O)c2ccc(Cl)cc2)CC1)c1cc2ccccc2o1 | -5.8 | i | -12.3* | i | i | . | . | . | 121.0* | 0.143*
CCC1Sc2ccc(S(=O)(=O)Nc3ccc(OC)cc3)cc2NC1=O (centres undefined) | -6.5 | i | i | i | i | . | . | . | . | .
Cc1ccc(C(c2nnnn2C2CCCCC2)N(C)C2CCCCC2)cc1 (centres undefined) | -5.5 | i | i | i | -9.39* | i | i | 43.0%* | 117.0* | 0.131*
Cc1cc(C)n(C(=O)c2ccc(Cl)c(F)c2F)n1 | -8.2 | i | i | i | i | . | . | . | . | .
CCc1nc(SCC(=O)Nc2ccc(F)cc2F)c2c(=O)n(C)c(=O)n(C)c2n1 | -4.8 | i | i | i | i | . | . | . | . | .
Cc1ccc(S(=O)(=O)NC2=NCN(CC(=O)O)CN2)cc1 | -0.7 | i | i | i | i | . | . | . | . | .
CSCc1c(C(=O)Nc2ccc3c(c2)OCO3)oc2ccccc12 | -9.9 | i | -8.72* | i | -9.48* | 39.0%* | i | 30.0%* | 123.7* | 0.146*
CCN(C(=O)c1cc2c(=O)[nH]c3ccc(C)cc3c2s1)c1ccccc1C | -15.6 | i | i | i | i | . | . | . | . | .
Cc1ccc(S(=O)(=O)N(CCO)Cc2ccccc2)cc1 | -0.9 | i | i | i | i | . | . | . | . | .
CCOC(=O)C1=C(CC)Nc2ccccc2N=C1NC(=O)c1cc(C)on1 | . | . | i | . | . | . | . | . | . | .
CCC(C)(C)n1nnnc1C(c1ccccc1OC)N1CCN(C(=O)c2ccco2)CC1 (centres undefined) | -3.7 | i | -13.4* | i | -14.1* | 68.5%* | i | 36.5%* | 105.7* | i
COc1cc(/C=N/NC(=O)c2ccc(Cn3cc([N+](=O)[O-])cn3)o2)cc(Br)c1O | -22.2 | i | -11.3* | i | -16.3* | 57.0%* | i | 35.0%* | 99.3* | i
Cc1sc2nc(C3CC3)nc(N3CCN(C(=O)c4ccccc4F)CC3)c2c1C | -5.2 | i | -11.7* | i | -13.1* | i | i | 28.5%* | 114.3* | 0.138*
O=C(Nc1ccccc1N1CCN(C(=O)c2ccccc2)CC1)c1ccc(Cl)cc1 | -21.5 | i | -15.1* | i | -13.4* | 37.0%* | i | i | 113.0* | i
NC(=S)N1N=C(c2ccccc2)CC1=O | . | . | i | . | . | . | . | . | . | .
O=C(CSc1nnc(CNC(=O)c2ccccc2)o1)NCc1ccc2c(c1)OCO2 | -8.4 | i | i | i | i | . | . | . | . | .
Cc1cccc(C)c1NC(=S)Nc1ccc(Cl)c(Cl)c1 | -14.1 | i | -11.6* | 8* | -9.12* | 47.5%* | i | i | 86.0* | 0.144*
Cc1cccc(C)c1NC(=O)c1ccc(-c2ccc(Cl)cc2Cl)o1 | -8.5 | i | -9.01* | 7* | -16* | 51.0%* | i | 37.5%* | 130.3* | 0.139*
COc1ccccc1/C=C/CN1CCCC(CO)(Cc2cccc(Cl)c2)C1 (centres undefined) | -18.7 | i | i | i | i | i | i | i | . | .
C=CCn1c(SCC(=O)Nc2ccccc2)nc2scc(-c3cccs3)c2c1=O | -5.4 | i | -9.48* | i | -11.4* | 35.0%* | i | 33.5%* | 113.7* | i
CCOC(=O)c1nnc(-c2ccccc2)nc1NCc1ccc(Cl)cc1 | -10.4 | i | -9.69* | i | -10.2* | 38.5%* | i | 43.0%* | 97.0* | 0.144*
SMILES | hERG protect | KCNQ1 act | KCNK3 block | KCNQ1 block | KCNK9 inh | KCNK9 block conf | Kir21 sel | HEK293 Tl ctr | KCNK3 confirm | KCNK3 noninduced
COc1cccc(CN(C)C(=O)c2ccc(NS(=O)(=O)c3ccc4[nH]c(=O)[nH]c4c3)cc2)c1OC | -9.1 | i | i | i | i | . | . | . | . | .
O=C(NNC(=O)c1ccccc1OCc1ccccc1)c1ccccc1F | -13.4 | i | -11.4* | i | -9.76* | 29.0%* | i | 23.5%* | 117.7* | 0.154*
CCc1ccc(N2CC(C(=O)N/N=C/c3ccccc3OC)CC2=O)cc1 (centres undefined) | -8.1 | i | i | i | i | . | . | . | . | .
COC(=O)c1ccsc1NC(=O)CN1CCN(c2ccc(F)cc2)CC1 | -8.2 | i | i | i | -11.1* | i | i | 28.0%* | 105.0* | i
COC(=O)CCc1c[nH]c2ccc([N+](=O)[O-])cc12 | . | . | i | . | . | . | . | . | . | .
Cc1cccc(CC(=O)OCn2nnc3ccccc3c2=O)c1 | -13.9 | i | i | i | i | i | i | i | . | .
O=C(NNC(=S)Nc1ccc(Br)cc1)c1ccccc1Br | -15.8 | i | i | i | i | i | i | i | . | .

Assay outcomes from PubChem BioAssay.
